In ChEMBL document CHEMBL2413044, “Synthesis and biological evaluation of potential threonine synthase inhibitors: Rhizocticin A and Plumbemycin A” (Bioorg Med Chem, 2013):
Calls of active or inactive are those of the source.

Assays:
Assay type in all cases: functional, organism-based
Nakaseomyces glabratus [1] = assay: Antifungal activity against Candida glabrata at 3.5 to 1050 ug/L after 24 hrs by YNB medium disc diffusion method in absence of amino acids
Method in brief: (§1)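 Disk diffusion on yeast-seeded agar plates (20 g/L agar added), either malt extract medium or YNB without amino acids. Sterile 6 mm paper disks held varying amounts of compound, matching the liquid-assay concentrations. The growth-inhibition zone diameter was measured after 24 h at 28 °C.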

Saccharomyces cerevisiae [2] = assay: Antifungal activity against Saccharomyces cerevisiae at 3.5 to 1050 ug/L after 24 hrs by YNB medium disc diffusion method in absence of amino acids; method in brief: as §1
Candida albicans [3] = assay: Antifungal activity against Candida albicans at 3.5 to 1050 ug/L after 24 hrs by YNB medium disc diffusion method in absence of amino acids; method in brief: as §1
Nakaseomyces glabratus [4] = assay: Antifungal activity against Candida glabrata at 3.5 to 1050 ug/L after 24 hrs by malt extract medium disc diffusion method; method in brief: as §1
Saccharomyces cerevisiae [5] = assay: Antifungal activity against Saccharomyces cerevisiae at 3.5 to 1050 ug/L after 24 hrs by malt extract medium disc diffusion method; method in brief: as §1
Candida albicans [6] = assay: Antifungal activity against Candida albicans at 3.5 to 1050 ug/L after 24 hrs by malt extract medium disc diffusion method; method in brief: as §1
Nakaseomyces glabratus [7] = assay: Antifungal activity against Candida glabrata at 3.5 to 1050 ug/L after 24 hrs by microdilution method
Method in brief: (§2)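 Yeast microdilution in 24-well plates. Wells were seeded at OD600 0.1 and grown aerobically with the compound (range as in the assay line) for 24 h at 28 °C with agitation. Growth was read as OD600. Runs were in triplicate in YPD, malt extract (20 g/L), RPMI 1640, and YNB without amino acids.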

Saccharomyces cerevisiae [8] = assay: Antifungal activity against Saccharomyces cerevisiae at 3.5 to 1050 ug/L after 24 hrs by microdilution method; method in brief: as §2
Candida albicans [9] = assay: Antifungal activity against Candida albicans at 3.5 to 1050 ug/L after 24 hrs by microdilution method; method in brief: as §2
Pseudomonas aeruginosa [10] = assay: Antibacterial activity against Pseudomonas aeruginosa 2 to 10 ug/L after 24 hrs by Stephenson-Wetham medium disc diffusion method in absence of amino acids
Method in brief: (§3)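 Agar diffusion. Sterile 6 mm paper disks carrying different amounts of compound were placed on Stephenson–Wetham agar (20 g/L agar) pre-seeded with the indicator bacterium. Amounts matched those of the liquid test. After 24 h at 37 °C, the diameter of the growth-inhibition zone was measured.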

Escherichia coli [11] = assay: Antibacterial activity against Escherichia coli 2 to 10 ug/L after 24 hrs by Stephenson-Wetham medium disc diffusion method in absence of amino acids; method in brief: as §3
Listeria innocua [12] = assay: Antibacterial activity against Listeria innocua 2 to 10 ug/L after 24 hrs by Stephenson-Wetham medium disc diffusion method in absence of amino acids; method in brief: as §3
Bacillus subtilis [13] = assay: Antibacterial activity against Bacillus subtilis 2 to 10 ug/L after 24 hrs by Stephenson-Wetham medium disc diffusion method in absence of amino acids; method in brief: as §3
Pseudomonas aeruginosa [14] = assay: Antibacterial activity against Pseudomonas aeruginosa 2 to 10 ug/L after 24 hrs by Stephenson-Wetham medium disc diffusion method; method in brief: as §3
Escherichia coli [15] = assay: Antibacterial activity against Escherichia coli 2 to 10 ug/L after 24 hrs by Stephenson-Wetham medium disc diffusion method; method in brief: as §3
Listeria innocua [16] = assay: Antibacterial activity against Listeria innocua 2 to 10 ug/L after 24 hrs by Stephenson-Wetham medium disc diffusion method; method in brief: as §3
Bacillus subtilis [17] = assay: Antibacterial activity against Bacillus subtilis 2 to 10 ug/L after 24 hrs by Stephenson-Wetham medium disc diffusion method; method in brief: as §3
Pseudomonas aeruginosa [18] = assay: Antibacterial activity against Pseudomonas aeruginosa 2 to 10 ug/L after 24 hrs by microdilution method
Escherichia coli [19] = assay: Antibacterial activity against Escherichia coli 2 to 10 ug/L after 24 hrs by microdilution method
Listeria innocua [20] = assay: Antibacterial activity against Listeria innocua 2 to 10 ug/L after 24 hrs by microdilution method
Bacillus subtilis [21] = assay: Antibacterial activity against Bacillus subtilis 2 to 10 ug/L after 24 hrs by microdilution method

Measured: Activity

N=C(N)NCCC[C@H](N)C(=O)N[C@@H](/C=C\CP(=O)(O)O)C(=O)O
inactive: Nakaseomyces glabratus [1] | Saccharomyces cerevisiae [2] | Candida albicans [3] | Nakaseomyces glabratus [4] | Saccharomyces cerevisiae [5] | Candida albicans [6] | Nakaseomyces glabratus [7] | Saccharomyces cerevisiae [8] | Candida albicans [9]

C[C@H](N)C(=O)N[C@@H](CC(=O)O)C(=O)N[C@@H](/C=C\CP(=O)(O)O)C(=O)O
not listed: Nakaseomyces glabratus [1] | Saccharomyces cerevisiae [2] | Candida albicans [3] | Nakaseomyces glabratus [4] | Saccharomyces cerevisiae [5] | Candida albicans [6] | Nakaseomyces glabratus [7] | Saccharomyces cerevisiae [8] | Candida albicans [9]
inactive: all other assays above
